Measurements taken from ChEMBL document CHEMBL1131427, “Synthesis of imidazo[1,2-a]pyridines as antiviral agents” (J Med Chem, 1998).
In brackets after ≈: the same amount, converted by molar mass.

Assays:
[1] = system: HEL; test: Inhibition of cell proliferation expressed as CC50; assay type: functional, Homo sapiens
[2] = system: Human alphaherpesvirus 3; test: Anti-VZV activity against 07/1 TK- in HEL cells; assay type: functional, organism-based; conditions: Human alphaherpesvirus 3, HEL
[3] = system: Human alphaherpesvirus 3; test: Anti-VZV activity against OKA strain TK+ in HEL cells; assay type: functional, organism-based; conditions: Human alphaherpesvirus 3, oka
[4] = system: Human alphaherpesvirus 3; test: Anti-VZV activity against YS TK+ in HEL cells; assay type: functional, organism-based; conditions: Human alphaherpesvirus 3, HEL
[5] = system: Human alphaherpesvirus 3; test: Anti-VZV activity against YS/R TK- in HEL cells; assay type: functional, organism-based; conditions: Human alphaherpesvirus 3, ys-r
[6] = system: Human betaherpesvirus 5; test: Anti CMV (Cytomegalovirus- virus) activity against AD-169 strain in HEL cells; assay type: functional, organism-based; conditions: Human betaherpesvirus 5, HEL
Method in brief: (§1)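 Run in human embryonic lung (HEL) cells. The value is the 50% virus-inhibitory concentration, given in µg/mL.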

[7] = system: Cytomegalovirus; test: Anti CMV (Cytomegalovirus- virus) activity against Davis strain in HEL cells; assay type: functional, organism-based; conditions: Human betaherpesvirus 5, HEL; method in brief: as §1
[8] = Ratio of Cytotoxicity concentration to that of virus-inhibitory concentration.; assay type: functional
Method in brief: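 Selectivity index is the 50% cytotoxic concentration in HEL cells divided by the 50% inhibitory concentration against CMV strain AD-169 in HEL cells.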

[9] = system: HEL; test: The compound was tested for inhibition of cell proliferation in Human Embryonic Lung (HEL) Cells.; assay type: functional
[10] = system: HEL; test: The compound was tested for Anti-VZV activity against 07/1 strain TK- in HEL cells; assay type: functional, cell-based; conditions: Homo sapiens; method in brief: as §1
[11] = system: HEL; test: The compound was tested for Anti-VZV activity against YS strain TK+ in HEL cells; assay type: functional, cell-based; conditions: Homo sapiens; method in brief: as §1
[12] = system: HEL; test: The compound was tested for Anti-VZV activity against YS/R strain TK- in HEL cells; assay type: functional, cell-based; conditions: Homo sapiens; method in brief: as §1
[13] = Ratio of 50% cytotoxic concentration to 50% virus-inhibitory concentration [the latter based on the 50% inhibitory concentration for CMV (AD-169 strain); assay type: functional

SMILES	CC [1]	IC50 [2]	IC50 [3]	IC50 [4]	IC50 [5]	IC50 [6]	IC50 [7]	Selectivity index [8]	CC50 [9]	IC50 [10]	IC50 [11]	IC50 [12]	Selectivity index [13]
Cc1nc2ccccn2c1CSCc1ccccc1	33 µg/mL	0.5 µg/mL (≈ 1.86 µM)	0.37 µg/mL (≈ 1.38 µM)	0.23 µg/mL (≈ 0.857 µM)	0.28 µg/mL (≈ 1.04 µM)	0.12 µg/mL (≈ 0.447 µM)	0.13 µg/mL (≈ 0.484 µM)	275					
Cc1ccc2ncc(CSCc3ccccc3)n2c1	23 µg/mL	2.58 µg/mL (≈ 9.61 µM)	0.74 µg/mL (≈ 2.76 µM)	6.4 µg/mL (≈ 23.8 µM)	1.2 µg/mL (≈ 4.47 µM)	0.3 µg/mL (≈ 1.12 µM)	0.5 µg/mL (≈ 1.86 µM)	77					
FC(F)(F)c1cc(Cl)c2ncc(CSCc3ccccc3)n2c1	40 µg/mL	> 5 µg/mL	6.6 µg/mL (≈ 18.5 µM)	8.8 µg/mL (≈ 24.7 µM)	9.8 µg/mL (≈ 27.5 µM)	> 5 µg/mL	> 5 µg/mL	<8					
Cc1c(Br)cc(Br)c2ncc(CSCc3ccccc3)n12	>50 µg/mL	> 50 µg/mL	> 50 µg/mL	> 50 µg/mL	> 20 µg/mL	> 50 µg/mL	> 50 µg/mL						
Cc1ccn2c(CSCCc3ccccc3)cnc2c1	>50 µg/mL	0.95 µg/mL (≈ 3.36 µM)	0.2 µg/mL (≈ 0.708 µM)	0.5 µg/mL (≈ 1.77 µM)	0.66 µg/mL (≈ 2.34 µM)	0.33 µg/mL (≈ 1.17 µM)	0.35 µg/mL (≈ 1.24 µM)	>151					
Cc1cc(Br)cn2c(CSCc3ccccc3)cnc12	>50 µg/mL	1.4 µg/mL (≈ 4.03 µM)	5.5 µg/mL (≈ 15.8 µM)	7 µg/mL (≈ 20.2 µM)	0.86 µg/mL (≈ 2.48 µM)	0.12 µg/mL (≈ 0.346 µM)	0.12 µg/mL (≈ 0.346 µM)	>417					
Cc1ccn2c(CSCc3ccccc3Cl)cnc2c1	18 µg/mL	> 5 µg/mL	1.8 µg/mL (≈ 5.94 µM)	> 5 µg/mL	> 5 µg/mL	0.5 µg/mL (≈ 1.65 µM)	0.7 µg/mL (≈ 2.31 µM)	36					
Cc1ccc(C)n2c(CSCc3ccccc3)cnc12	3 µg/mL	> 2 µg/mL	> 2 µg/mL	> 2 µg/mL	> 2 µg/mL	1.2 µg/mL (≈ 4.25 µM)	> 2 µg/mL	2.5					
Cc1ccn2c(CSCC(F)(F)F)cnc2c1			> 50 µg/mL			40 µg/mL (≈ 154 µM)	42 µg/mL (≈ 161 µM)		> 50 µg/mL	> 50 µg/mL	> 50 µg/mL	> 50 µg/mL	>1.2
Cc1ccn2c(CSCc3ccc(Cl)cc3)cnc2c1	19 µg/mL	> 5 µg/mL	2 µg/mL (≈ 6.6 µM)	> 5 µg/mL	> 5 µg/mL	1.2 µg/mL (≈ 3.96 µM)	1.6 µg/mL (≈ 5.28 µM)	16					
Cc1ccn2c(CSCc3ccccc3)cnc2c1	45 µg/mL		15 µg/mL (≈ 55.9 µM)	17 µg/mL (≈ 63.3 µM)	10 µg/mL (≈ 37.3 µM)	3.5 µg/mL (≈ 13 µM)	3.5 µg/mL (≈ 13 µM)	13					
Cc1cc(Br)c2ncc(CSCc3ccccc3)n2c1	>50 µg/mL	9 µg/mL (≈ 25.9 µM)	31 µg/mL (≈ 89.3 µM)	> 50 µg/mL	4 µg/mL (≈ 11.5 µM)	1.1 µg/mL (≈ 3.17 µM)	1.1 µg/mL (≈ 3.17 µM)	>45					
Cc1cccn2c(CSCc3ccccc3)c(-c3ccccc3)nc12	13 µg/mL	> 2 µg/mL	> 2 µg/mL	> 2 µg/mL	2 µg/mL (≈ 5.81 µM)	1.2 µg/mL (≈ 3.48 µM)	> 2 µg/mL	11					
Cc1ccn2c(CSCc3ccccc3)c(-c3ccccc3)nc2c1	>50 µg/mL	> 50 µg/mL	> 20 µg/mL	> 20 µg/mL	> 50 µg/mL	> 20 µg/mL	> 20 µg/mL						
Cc1ccn2c(CSCc3ccccc3)c(C)nc2c1	>50 µg/mL	14.1 µg/mL (≈ 49.9 µM)	10.5 µg/mL (≈ 37.2 µM)	> 5 µg/mL	10 µg/mL (≈ 35.4 µM)	3.4 µg/mL (≈ 12 µM)	3.5 µg/mL (≈ 12.4 µM)	>15					
Cc1cccn2c(CSCc3ccccc3)cnc12	8 µg/mL	0.4 µg/mL (≈ 1.49 µM)	0.9 µg/mL (≈ 3.35 µM)	0.3 µg/mL (≈ 1.12 µM)	> 1 µg/mL	0.2 µg/mL (≈ 0.745 µM)	0.2 µg/mL (≈ 0.745 µM)	40					
Nc1nc2c(ncn2COCCO)c(=O)[nH]1 [ACYCLOVIR]	>100 µg/mL												
O=c1[nH]c(=O)n([C@H]2C[C@H](O)[C@@H](CO)O2)cc1/C=C/Br [BRIVUDINE]	>50 µg/mL	> 50 µg/mL	0.0009 µg/mL (≈ 0.0027 µM)	0.002 µg/mL (≈ 0.006 µM)	> 20 µg/mL								
Nc1nc2c(ncn2COC(CO)CO)c(=O)[nH]1 [GANCICLOVIR]	>100 µg/mL					0.5 µg/mL (≈ 1.96 µM)	0.5 µg/mL (≈ 1.96 µM)						
